Reference: ChEMBL document CHEMBL1147350, “Sesquiterpene-derived metabolites from the deep water marine sponge Poecillastra sollasi” (J Nat Prod, 1993)
Values after ≈ are worked out from the molar mass of the structure shown.

What was measured:
[1] = Displacement of [125I]angiotensin 2 from angiotensin 2 receptor in rat aorta smooth muscle cell membrane by genesys gamma counting
Outline: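 Duplicate tubes: 0.88 nM (final) [125I]angiotensin II, membranes 75–125 μg/ml protein, 3 h at 25°; nonspecific with 1 μM unlabeled angiotensin II. GF/C filtration, gamma counting, nonlinear regression.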

P388 = assay: Cytotoxicity against mouse P388 cells by MTT assay; format: functional, cell-based
A549 = assay: Cytotoxicity against human A549 cells by MTT assay; format: functional, cell-based
Candida albicans = assay: Antifungal activity against Candida albicans ATCC 44506 after 24 hrs by standard microdilution broth technique; format: functional; conditions: ATCC 44506, 24 h
Outline: (§1)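 Broth microdilution MIC in 50 μl total volume. C. albicans ATCC 44506 grown in Sabouraud dextrose broth at 37° for 24 h; Cr. neoformans ATCC 32045 in Emmon's modification of Sabouraud dextrose broth at 37° for 48 h. MIC taken as lowest drug concentration giving complete growth inhibition.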

Cryptococcus neoformans = assay: Antifungal activity against Cryptococcus neoformans ATCC 32045 after 48 hrs by standard microdilution broth technique; format: functional; conditions: ATCC 32045, 48 h; outline: as §1

SMILES: COc1cc(/C=C(\C)CC[C@]2(C)C(C)=CCC[C@H]2C)oc(=O)c1 [SOLLASIN D]
- IC50 [1]: 42 µM
- IC50 (P388): 5.5 µg/mL (≈ 17.4 µM)
- IC50 (A549): 11.3 µg/mL (≈ 35.7 µM)

SMILES: CC1=CC(=O)CC(C)(CC[C@]2(C)C(C)=CCC[C@H]2C)O1 (some centres undefined) [SOLLASIN E]
- MIC (Candida albicans): 25 µg/mL (≈ 90.4 µM)
- MIC (Cryptococcus neoformans): 25 µg/mL (≈ 90.4 µM)

SMILES: CC1=CCC[C@@H](C)[C@]1(C)CC/C(C)=C/C(=O)N[C@@H]1CCCNC1=O [SOLLASIN B]
- IC50 (P388): 6 µg/mL (≈ 18 µM)
- IC50 (A549): 17 µg/mL (≈ 51.1 µM)
- MIC (Candida albicans): 125 µg/mL (≈ 376 µM)
- MIC (Cryptococcus neoformans): 31.2 µg/mL (≈ 93.8 µM)

SMILES: CC1=CCC[C@@H](C)[C@]1(C)CC/C(C)=C/C(=O)N[C@@H]1CCCCNC1=O [SOLLASIN C]
- IC50 [1]: 63 µM
- IC50 (P388): 8.4 µg/mL (≈ 24.2 µM)
- IC50 (A549): 11 µg/mL (≈ 31.7 µM)
- MIC (Candida albicans): 31.2 µg/mL (≈ 90 µM)
- MIC (Cryptococcus neoformans): 15.6 µg/mL (≈ 45 µM)
